Reference: ChEMBL document CHEMBL2380254, “Optimization of tocotrienols as antiproliferative and antimigratory leads” (Eur J Med Chem, 2013)

Legend:
Assay type in all cases: functional
BT-549 = test: Growth inhibition of human BT549 cells assessed as cell growth at 10 uM after 48 hrs by sulforhodamine B assay; conditions: BT-549, 48 h, read-out: Activity
Summary of the method: (§1)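 NCI-60 single-dose screen at 10 µM: cells in RPMI 1640 with 5% FBS, preincubated 24 h, then exposed 48 h at 37 °C. TCA fixation (16% final for suspension cells), SRB staining, absorbance 515 nm. Percent growth relative to time-zero and untreated control plates; negative values indicate cell kill.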

[1] = Growth inhibition of human Hs 578T cells assessed as cell growth at 10 uM after 48 hrs by sulforhodamine B assay; conditions: read-out: Activity; summary of the method: as §1
UO-31 = test: Growth inhibition of human UO31 cells assessed as cell growth at 10 uM after 48 hrs by sulforhodamine B assay; conditions: UO-31, 48 h, read-out: Activity
Summary of the method: (§2)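 Single-dose NCI-60 test at 10 µM. Cells were grown in RPMI 1640 with 5% FBS and 2 mM L-glutamine, preincubated 24 h, with T0 plates TCA-fixed. Exposure was 48 h at 37 °C, 5% CO2. Cells were fixed with cold TCA (final 10%, 4 °C, 60 min), stained with SRB and read at 515 nm. Percent growth was taken relative to T0 and untreated control; negative values denote cell kill.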

TK-10 = test: Growth inhibition of human TK10 cells assessed as cell growth at 10 uM after 48 hrs by sulforhodamine B assay; conditions: TK-10, 48 h, read-out: Activity; summary of the method: as §2
ACHN [2] = test: Growth inhibition of human ACHN cells assessed as cell growth at 10 uM after 48 hrs by sulforhodamine B assay; conditions: read-out: Activity; summary of the method: as §1
A498 = test: Growth inhibition of human A498 cells assessed as cell growth at 10 uM after 48 hrs by sulforhodamine B assay; conditions: A498, 48 h, read-out: Activity; summary of the method: as §1
OVCAR-4 = test: Growth inhibition of human OVCAR4 cells assessed as cell growth at 10 uM after 48 hrs by sulforhodamine B assay; conditions: OVCAR-4, 48 h, read-out: Activity
Summary of the method: (§3)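 Single-dose NCI-60 screen: adherent cells in RPMI 1640 with 5% FBS were exposed to 10 µM for 48 h at 37 °C after a 24 h preincubation. They were fixed in situ with cold TCA (10% final), stained with 0.4% SRB in 1% acetic acid, solubilized in 10 mM Tris base, and read at 515 nm. Percent growth was taken relative to time-zero and control plates.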

OVCAR-3 [3] = test: Growth inhibition of human OVCAR3 cells assessed as cell growth at 10 uM after 48 hrs by sulforhodamine B assay; conditions: OVCAR-3, 48 h, read-out: Activity; summary of the method: as §3
SK-MEL-5 = test: Growth inhibition of human SK-MEL-5 cells assessed as cell growth at 10 uM after 48 hrs by sulforhodamine B assay; conditions: SK-MEL-5, 48 h, read-out: Activity; summary of the method: as §3
MDA-MB-435 = test: Growth inhibition of human MDA-MB-435 cells assessed as cell growth at 10 uM after 48 hrs by sulforhodamine B assay; conditions: MDA-MB-435, 48 h, read-out: Activity; summary of the method: as §3
U-251 [4] = test: Growth inhibition of human U251 cells assessed as cell growth at 10 uM after 48 hrs by sulforhodamine B assay; conditions: U-251, 48 h, read-out: Activity; summary of the method: as §2
K562 = test: Growth inhibition of human K562 cells assessed as cell growth at 10 uM after 48 hrs by sulforhodamine B assay; conditions: K562, 48 h, read-out: Activity; summary of the method: as §1
HL-60(TB) = test: Growth inhibition of human HL-60(TB) cells assessed as cell growth at 10 uM after 48 hrs by sulforhodamine B assay; conditions: HL-60, 48 h, read-out: Activity
Summary of the method: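 NCI-60 single-dose screen run at 10 µM on HL-60(TB) suspension cells in RPMI 1640 with 5% FBS and 2 mM L-glutamine. Cells were preincubated for 24 h, with a time-zero plate fixed then. Exposure lasted 48 h at 37 °C. Settled cells were fixed with TCA (16% final), stained with SRB and read at 515 nm. Percent growth is relative to control and T0.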

CCRF-CEM = test: Growth inhibition of human CCRF-CEM cells assessed as cell growth at 10 uM after 48 hrs by sulforhodamine B assay; conditions: read-out: Activity; summary of the method: as §1
ACHN [5] = test: Growth inhibition of human ACHN cells after 48 hrs by sulforhodamine B assay
Summary of the method: (§4)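 NCI-60 screen: cells in RPMI 1640 with 5% FBS and 2 mM glutamine, 5000–40,000 cells/well, preincubated 24 h. Five concentrations (10-fold dilutions; 100 to 0.001 µM) applied for 48 h at 37 °C. TCA fixation, SRB stain, absorbance at 515 nm. Time-zero plates included; GI50 where 100×(T−T0)/(C−T0)=50.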

SK-OV-3 = test: Growth inhibition of human SKOV3 cells after 48 hrs by sulforhodamine B assay; conditions: SK-OV-3, 48 h
Summary of the method: (§5)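 NCI-60 five-dose screen. Cells were grown in RPMI 1640 with 5% FBS and 2 mM L-glutamine, plated at 5000–40,000 cells/well and incubated 24 h before dosing, with T0 plates TCA-fixed. DMSO stocks were diluted to doses of […] and exposed 48 h at 37 °C, 5% CO2. Cells were fixed with cold TCA (final 10%, 60 min, 4 °C), stained with 0.4% SRB in 1% acetic acid for 10 min, solubilized in 10 mM trizma base and read at 515 nm. GI50 is where 100×(T−T0)/(C−T0)=50.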

OVCAR-5 = test: Growth inhibition of human OVCAR5 cells after 48 hrs by sulforhodamine B assay; conditions: OVCAR-5, 48 h
Summary of the method: (§6)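 NCI-60 panel cells grown in RPMI 1640 with 5% FBS and 2 mM L-glutamine, seeded at 5000–40,000 cells/well and preincubated 24 h. Five 10-fold dilutions (0.001–100 µM) from DMSO stocks were added for 48 h at 37 °C. Adherent cells were fixed with cold TCA (10% final) for 60 min at 4 °C, stained with 0.4% SRB, and read at 515 nm. GI50 was set where 100×(T−T0)/(C−T0)=50.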

OVCAR-3 [6] = test: Growth inhibition of human OVCAR3 cells after 48 hrs by sulforhodamine B assay; conditions: OVCAR-3, 48 h; summary of the method: as §6
IGROV-1 = test: Growth inhibition of human IGROV1 cells after 48 hrs by sulforhodamine B assay; conditions: IGROV-1, 48 h; summary of the method: as §4
U-251 [7] = test: Growth inhibition of human U251 cells after 48 hrs by sulforhodamine B assay; conditions: U-251, 48 h; summary of the method: as §5
SF-295 = test: Growth inhibition of human SF295 cells after 48 hrs by sulforhodamine B assay; conditions: SF-295, 48 h; summary of the method: as §6
COLO 205 = test: Growth inhibition of human COLO205 cells after 48 hrs by sulforhodamine B assay; conditions: COLO 205, 48 h; summary of the method: as §4
NCI-H460 = test: Growth inhibition of human NCI-H460 cells after 48 hrs by sulforhodamine B assay; conditions: NCI-H460, 48 h; summary of the method: as §6
HOP-92 = test: Growth inhibition of human HOP92 cells after 48 hrs by sulforhodamine B assay; conditions: HOP-92, 48 h; summary of the method: as §4
[8] = Growth inhibition of human EKVX cells after 48 hrs by sulforhodamine B assay; summary of the method: as §4

| Compound | growth at 10 µM (BT-549) | growth at 10 µM (UO-31) | growth at 10 µM (TK-10) | growth at 10 µM (ACHN [2]) | growth at 10 µM (A498) | growth at 10 µM (OVCAR-4) | growth at 10 µM (OVCAR-3 [3]) | growth at 10 µM (SK-MEL-5) | growth at 10 µM (MDA-MB-435) | growth at 10 µM (U-251 [4]) | growth at 10 µM (HL-60(TB)) | growth at 10 µM (CCRF-CEM) | GI50 (ACHN [5]) | GI50 (SK-OV-3) | GI50 (OVCAR-5) | GI50 (OVCAR-3 [6]) | GI50 (IGROV-1) | GI50 (U-251 [7]) | GI50 (SF-295) | GI50 (COLO 205) | also measured |
| --- | --- | --- | --- | --- | --- | --- | --- | --- | --- | --- | --- | --- | --- | --- | --- | --- | --- | --- | --- | --- | --- |
| CC(C)=CCC/C(C)=C/CC/C(C)=C/CC[C@]1(C)CCc2c3c(c(C)c(C)c2O1)OCN(CCCCCO)C3 | 114% | 64.6% | 97.5% | 101% | 97.4% | 93.1% | 65.2% | 108% | 35.5% | 58.6% | 37.2% | 54.9% | 5.74 µM | 6.85 µM | 5.93 µM | 6.71 µM | 6.18 µM | 5.71 µM | 6.12 µM | 3.39 µM | growth at 10 µM [1]: 97.3%; growth at 10 µM (K562): -55.4%; GI50 (NCI-H460): 5.18 µM; GI50 (HOP-92): 5.42 µM; GI50 [8]: 6.08 µM |
| COc1ccc(CCN2COc3cc(C)c4c(c3C2)CC[C@@](C)(CC/C=C(\C)CC/C=C(\C)CCC=C(C)C)O4)cc1OC | 105% | 51.2% | 97.7% | 75.7% | 83.2% | 40.1% | -22.9% | 90% | -51.1% | -71.3% | 15.4% | 0.64% | 1.75 µM | 1.9 µM | 1.86 µM | 2 µM | 2.08 µM | 1.67 µM | 2.01 µM | 1.79 µM | growth at 10 µM (K562): 3.17%; GI50 (NCI-H460): 2.18 µM; GI50 (HOP-92): 1.55 µM; GI50 [8]: 2.69 µM |
| CC(C)=CCC/C(C)=C/CC/C(C)=C/CC[C@]1(C)CCc2c3c(cc(C)c2O1)OCN(CCCO)C3 | 92% | 59.4% | 75.9% | 42.5% | 106% | -46.5% | -38.4% | 57.5% | -24% | -83.4% | 15.3% | 28.6% | 1.75 µM | 1.98 µM | 1.77 µM | 2.11 µM | 1.81 µM | 1.72 µM | 1.76 µM | 1.98 µM | growth at 10 µM [1]: -11.8%; growth at 10 µM (K562): -33.4%; GI50 (NCI-H460): 1.93 µM; GI50 (HOP-92): 1.46 µM; GI50 [8]: 5.11 µM |
| CC(C)=CCC/C(C)=C/CC/C(C)=C/CC[C@]1(C)CCc2c3c(cc(C)c2O1)OCN(CCc1ccc(O)cc1)C3 | 105% | 52.1% | 100% | 91% | 100% | 3.53% | 36.4% | 73.8% | -53.1% | -32% | 31.2% | 2.75% | 5.94 µM | 6.2 µM | 6.11 µM | 3.56 µM | 4.34 µM | 4.32 µM | 6.22 µM | 0.958 µM | growth at 10 µM [1]: -6.12%; growth at 10 µM (K562): 3.51%; GI50 (NCI-H460): 1.12 µM; GI50 (HOP-92): 4 µM; GI50 [8]: 6.13 µM |
| CC(C)=CCC/C(C)=C/CC/C(C)=C/CC[C@]1(C)CCc2c3c(cc(C)c2O1)OCN(C1CCN(Cc2ccccc2)CC1)C3 | 109% | 57.8% | 82.5% | 83.2% | 63.2% | 59% | -47.9% | 110% | 3.07% | -66.6% | -18.9% | 2.34% | 1.88 µM | 1.93 µM | 2.17 µM | 1.39 µM | 1.56 µM | 1.51 µM | 1.88 µM | 2 µM | growth at 10 µM [1]: -6.43%; growth at 10 µM (K562): -29.3%; GI50 (NCI-H460): 0.618 µM; GI50 (HOP-92): 0.269 µM; GI50 [8]: 1.69 µM |
| CC(C)=CCC/C(C)=C/CC/C(C)=C/CC[C@]1(C)CCc2c3c(cc(C)c2O1)OCN(CCCCCCO)C3 | 41.6% | -37.8% | 88.4% | -39.7% | 121% | -95.5% | -61.6% | 20.9% | -48.1% | -91.9% | -24.5% | -20.6% | 2.29 µM | 2.62 µM | 2.55 µM | 0.702 µM | 1.28 µM | 0.536 µM | 0.602 µM | 0.717 µM | growth at 10 µM [1]: 29.8%; GI50 (NCI-H460): 0.692 µM; GI50 (HOP-92): 1.05 µM; GI50 [8]: 5.31 µM |
| CC(C)=CCC/C(C)=C/CC/C(C)=C/CC[C@]1(C)CCc2c3c(cc(C)c2O1)OCN(CCCCO)C3 | 88.2% | 54.9% | 88.4% | -57.1% | 103% | -94.8% | -20.8% | 37.1% | -31.8% | -90.5% | -2.37% | -0.6% | 16.3 µM | 16.4 µM | 17.3 µM | 17.2 µM | 14.8 µM | 6.64 µM | 18.2 µM | 3.05 µM | growth at 10 µM [1]: 44.8%; GI50 (NCI-H460): 6.18 µM; GI50 (HOP-92): 10.1 µM; GI50 [8]: 19.6 µM |
